Decrease data for seven compounds are collected here from ChEMBL document CHEMBL1133122, “Hypocholesterolemic and hypolipidemic activity of some novel morpholine derivatives with antioxidant activity” (J Med Chem, 2000).

Structures are written as SMILES.

What all share (assay type): functional
The test system of test [1] is Rattus norvegicus. Description: Percent decrease in Total Triglycerides was determined after intraperitoneal administration of a dose of 56 uM/kg. A digest of the protocol: (§1)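 Hyperlipidemia induced in male Fischer-344 rats (230-280 g) by Triton WR 1339 in aqueous solution, 200 mg/kg ip. 1 h later the compound (28 or 56 µmol/kg, in saline) or saline alone was given ip; at 56 µmol/kg, dosing was twice in 24 h. After 24 h, aortic blood was drawn for plasma total cholesterol, LDL and triglycerides, expressed as % decrease. 4-6 rats per group; Student's t-test.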

For test [2], the system named is Rattus norvegicus. Description: Percent decrease in Total cholesterol was determined after intraperitoneal administration of a dose of 56 uM/kg. A digest of the protocol:
as §1

The test system of test [3] is Rattus norvegicus. Description: Percent decrease in Total Low density lipoproteins was determined after intraperitoneal administration of a dose of 56 uM/kg. A digest of the protocol:
as §1

The test system of test [4] is Rattus norvegicus. Description: Percent decrease in Total Triglycerides was determined after intraperitoneal uM/kg. The essentials: as §1
For test [5], the system named is Rattus norvegicus. Description: Percent decrease in Total cholesterol was determined after intraperitoneal uM/kg. The essentials: as §1
The test system of test [6] is Rattus norvegicus. Description: Percent decrease in Total Low density lipoproteins was determined after intraperitoneal uM/kg. A digest of the protocol:
as §1

Test [7] concerns Rattus norvegicus. Description: Percent decrease in Total Low density lipoproteins was determined after intraperitoneal administration of a dose of 56 umol/kg. The essentials: as §1
The subject of test [8] is Rattus norvegicus. Description: Percent decrease in Total Low density lipoproteins was determined after intraperitoneal uM/kg; Not significant. The essentials:
as §1

Regarding `CN1CCOC(O)(c2ccc(-c3ccccc3)cc2)C1.Cl` (stereo unspecified), the Decrease is recorded as 42% in test [1], 32% in test [2] and 32% in test [3].

On to `CN1CC(O)(c2ccc(-c3ccccc3)cc2)OC2CCCCC21` (stereo unspecified), for which the Decrease in test [4] is listed as 49%; in test [5], 54%; in test [6], 51%.

Take `OC1(c2ccc(-c3ccccc3)cc2)CN2CCCCC2CO1` (stereo unspecified): the Decrease in test [4] worked out at 20%; in test [5], 22%; in test [6], 51%.

In the case of `CCCOC1(c2ccc(-c3ccccc3)cc2)CN(C)C2CCCCC2O1.Cl` (stereo unspecified), the values for the Decrease in test [4], in test [5] and in test [7] were 41%, 50% and 28%, respectively.

Consider `CCOC1(c2ccc(-c3ccccc3)cc2)CN(C)CCO1.Cl` (stereo unspecified), for which the figures for the Decrease in test [1], in test [2] and in test [3] were 39%, 30% and 22%, respectively.

Take `CCCOC1(c2ccc(-c3ccccc3)cc2)CN2CCCCC2CO1.Cl` (stereo unspecified): the Decrease in test [4] is 34%; in test [5] it was 36%; in test [8], 17%.

With `CC(C)(Sc1cc(C(C)(C)C)c(O)c(C(C)(C)C)c1)Sc1cc(C(C)(C)C)c(O)c(C(C)(C)C)c1` [PROBUCOL], the Decrease is 11% in test [1], 18% in test [2] and 18% in test [3].
